This is an account of results in ChEMBL document CHEMBL1127752, “Synthesis and antitumor activity of novel mitomycin derivatives containing functional groups at the C-6-methyl position” (J Med Chem, 1994).

The subject of one assay is HeLa. Nature of the assay: In vitro anticellular activity tested against HeLa S3 cells. The format is functional, cell-based. The conditions noted are these: Homo sapiens. The procedure, abridged: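 HeLa S3 cells seeded on day 0, then exposed to drug for 1 h on day 1; anticellular activity determined by a previously described method.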
In assay [1] the test system is Mus musculus. Kind of assay: Effective dose that gave 50% inhibition of tumor growth was calculated towards sarcoma 180 cells which were inoculated subcutaneously to the axillary region of ddY mice. The conditions noted are these: Mus musculus, 180, sc. The format is functional. The gist of the method:
(§1)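 Sarcoma 180 cells implanted sc in the axillary region of ddY mice on day 0; compounds given iv on day 1. Tumor volume compared treated versus control (T/C). 50% growth-inhibitory dose calculated from the dose-response curve; optimal dose also recorded.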

Another assay relates to CCRF S-180. Kind of assay: Optimal dose towards sarcoma 180 cells, inoculated subcutaneously to the axillary region of ddY mice. Type of assay: functional, Mus musculus. The gist of the method:
as §1

For assay [2], the system named is Mus musculus. Nature of the assay: In vivo antitumor activity against lymphatic leukemia P388 cells sensitive to mitomycin C (MMC) was measured as maximal increase in life span of the treated mice at optimal dose of 50 mg/kg. The format is functional.
Assay [3] deals with Mus musculus. Kind of assay: In vivo antitumor activity against lymphatic leukemia P388 cells resistant to mitomycin C (MMC) was measured as maximal increase in life span of the treated mice at optimal dose of 25 mg/kg. Type of assay: functional.
The subject of assay [4] is Mus musculus. Kind of assay: In vivo antitumor activity against lymphatic leukemia P388 cells sensitive to mitomycin C (MMC) was measured as maximal increase in life span of the treated mice at optimal dose of 13 mg/kg. Type of assay: functional.
In assay [5] the test system is Mus musculus. Kind of assay: In vivo antitumor activity against lymphatic leukemia P388 cells resistant to mitomycin C (MMC) was measured as maximal increase in life span of the treated mice at optimal dose of 1.6 mg/kg. The format is functional.
For assay [6], the system named is Mus musculus. Kind of assay: In vivo antitumor activity against lymphatic leukemia P388 cells sensitive to mitomycin C (MMC) was measured as maximal increase in life span of the treated mice at optimal dose of 3.1 mg/kg. The format is functional.

As to `CO[C@@]12[C@H](COC(N)=O)C3=C(C(=O)C(CSC(C)C)=C(N)C3=O)N1C[C@@H]1N[C@@H]12`, in the assay on HeLa, half-maximal inhibition (IC50) was put at 5.4 µM. Also, in the assay on Mus musculus [1], the ED50 (as a rule, the dose that gives a 50% effect, or the effect in half of the subjects) is 8.4 mg/kg. This compound also showed an OD in the assay with CCRF S-180 of 25 mg/kg. Moreover, the ILS (usually how much longer treated animals lived than controls) at 50 mg/kg with Mus musculus [2] came to 58%. The compound further had an ILS at 25 mg/kg in the assay with Mus musculus [3] of 30%.

On to `CO[C@@]12[C@H](COC(N)=O)C3=C(C(=O)C(CSCCO)=C(N)C3=O)N1C[C@@H]1N[C@@H]12`, for which the IC50 (in general, the concentration needed to halve the response being measured) with HeLa is above 100 µM.

`CO[C@@]12[C@H](COC(N)=O)C3=C(C(=O)C(CSc4nc5ccccc5o4)=C(N)C3=O)N1C[C@@H]1N[C@@H]12` yielded an IC50 in the assay on HeLa of 5.1 µM.

In turn, `CO[C@@]12[C@H](COC(N)=O)C3=C(C(=O)C(CSc4ccccc4C(C)C)=C(N)C3=O)N1C[C@@H]1N[C@@H]12` yielded an IC50 in the assay on HeLa of 27 µM.

For `CO[C@@]12[C@H](COC(N)=O)C3=C(C(=O)C(CSCC4CC4)=C(N)C3=O)N1C[C@@H]1N[C@@H]12`, the IC50 in the assay with HeLa was 1.1 µM. The ED50 in the assay with Mus musculus [1] was 13 mg/kg. In the assay on CCRF S-180, this compound had an OD of 25 mg/kg. In the assay with Mus musculus [4], the ILS at 13 mg/kg was determined as 43%. In the assay with Mus musculus [5], this compound yielded an ILS at 1.6 mg/kg above 115%.

`CO[C@@]12[C@H](COC(N)=O)C3=C(C(=O)C(CSCC(O)CO)=C(N)C3=O)N1C[C@@H]1N[C@@H]12` (some centres not stated) came in with an IC50 in the assay with HeLa above 100 µM.

Turning to `CO[C@@]12[C@H](COC(N)=O)C3=C(C(=O)C(CO)=C(N)C3=O)N1C[C@@H]1N[C@@H]12`, in the assay on HeLa, the IC50 was above 29 µM.

In turn, `CO[C@@]12[C@H](COC(N)=O)C3=C(C(=O)C4=C(Nc5ccccc5SC4)C3=O)N1C[C@@H]1N[C@@H]12` returned an IC50 with HeLa of 0.31 µM. The ED50 in the assay on Mus musculus [1] was 35 mg/kg. The same compound displayed an OD in the assay on CCRF S-180 of 100 mg/kg. The ILS at 13 mg/kg in the assay on Mus musculus [4] was found to be 36%. In addition, the ILS at 25 mg/kg in the assay with Mus musculus [3] is 48%.

`CO[C@@]12[C@H](COC(N)=O)C3=C(C(=O)C4=C(NCCSC4)C3=O)N1C[C@@H]1N[C@@H]12` gave an IC50 with HeLa of 1.3 µM.

In the assay with HeLa, `COCC1=C(N)C(=O)C2=C(C1=O)N1CC3C(N3C)[C@]1(OC)[C@@H]2COC(N)=O` (some centres not stated) showed an IC50 above 100 µM.

`CO[C@@]12[C@H](COC(N)=O)C3=C(C(=O)C(C[S+]([O-])C(C)C)=C(N)C3=O)N1C[C@@H]1N[C@@H]12` (some centres not stated): the IC50 with HeLa is above 10 µM.

On to `CO[C@@]12[C@H](COC(N)=O)C3=C(C(=O)C(CSc4ccc(O)cc4)=C(N)C3=O)N1C[C@@H]1N[C@@H]12`, for which the midpoint of inhibition in the assay on HeLa, the IC50, lay at 116 µM.

Turning to `CCCCCCCCCCCCSCC1=C(N)C(=O)C2=C(C1=O)N1C[C@@H]3N[C@@H]3[C@]1(OC)[C@@H]2COC(N)=O`, in the assay on HeLa, the IC50 is 5.5 µM.

On to `CO[C@@]12[C@H](COC(N)=O)C3=C(C(=O)C(CS(=O)(=O)C(C)C)=C(N)C3=O)N1C[C@@H]1N[C@@H]12`, for which the 50% inhibitory concentration (IC50) in the assay on HeLa was above 10 µM.

Consider `CO[C@@]12[C@H](COC(N)=O)C3=C(C(=O)C(CSc4ccccc4Br)=C(N)C3=O)N1C[C@@H]1N[C@@H]12`, for which the IC50 in the assay with HeLa was found to be 48 µM.

In turn, `CO[C@@]12[C@H](COC(N)=O)C3=C(C(=O)C(CSc4ncc[nH]4)=C(N)C3=O)N1C[C@@H]1N[C@@H]12` had an IC50 with HeLa of 92 µM.

Turning to `CO[C@@]12[C@H](COC(N)=O)C3=C(C(=O)C(CSc4nnnn4C)=C(N)C3=O)N1C[C@@H]1N[C@@H]12`, 0.12 µM corresponded to half-maximal inhibition in the assay with HeLa (IC50).

For the compound `COCC1=C(OC)C(=O)C2=C(C1=O)N1CC3NC3[C@]1(OC)[C@@H]2COC(N)=O` (some centres not stated), the IC50 in the assay on HeLa stood at 0.12 µM.

`CO[C@@]12[C@H](COC(N)=O)C3=C(C(=O)C(CSc4nccn4C)=C(N)C3=O)N1C[C@@H]1N[C@@H]12` registered an IC50 in the assay on HeLa of 0.76 µM.

`CCSCC1=C(N)C(=O)C2=C(C1=O)N1C[C@@H]3N[C@@H]3[C@]1(OC)[C@@H]2COC(N)=O` showed an IC50 with HeLa of 2.2 µM.

As to `CO[C@@]12[C@H](COC(N)=O)C3=C(C(=O)C(CSC4OC(CO)C(O)C(O)C4O)=C(N)C3=O)N1C[C@@H]1N[C@@H]12` (some centres not stated), the IC50 in the assay with HeLa was found to be 82 µM.

Regarding `COc1ccccc1SCC1=C(N)C(=O)C2=C(C1=O)N1C[C@@H]3N[C@@H]3[C@]1(OC)[C@@H]2COC(N)=O`, in the assay on HeLa, half-maximal inhibition (IC50) was put at 2.3 µM. Against the preceding compound, the IC50 is about 36-fold lower.

In the assay on HeLa, `COc1ccc(SCC2=C(N)C(=O)C3=C(C2=O)N2C[C@@H]4N[C@@H]4[C@]2(OC)[C@@H]3COC(N)=O)cc1` registered an IC50 of 14 µM.

The compound `COCC1=C(N)C(=O)C2=C(C1=O)N1CC3NC3[C@]1(OC)[C@@H]2COC(N)=O` (some centres not stated) displayed an IC50 in the assay with HeLa of 2.6 µM.

In the assay with HeLa, `CCCCOCC1=C(N)C(=O)C2=C(C1=O)N1C[C@@H]3N[C@@H]3[C@]1(OC)[C@@H]2COC(N)=O` yielded an IC50 of 19 µM.

`CCCOCC1=C(N)C(=O)C2=C(C1=O)N1C[C@@H]3N[C@@H]3[C@]1(OC)[C@@H]2COC(N)=O`: in the assay on HeLa, the IC50 amounted to 5.3 µM.

In the assay with HeLa, `CO[C@@]12[C@H](COC(N)=O)C3=C(C(=O)C(CSc4nnc(C)s4)=C(N)C3=O)N1C[C@@H]1N[C@@H]12` had an IC50 of 1.1 µM.

In the assay with HeLa, `CO[C@@]12[C@H](COC(N)=O)C3=C(C(=O)C(CSCc4ccccc4)=C(N)C3=O)N1C[C@@H]1N[C@@H]12` displayed a 50% inhibitory concentration (IC50) of 2.2 µM.

`C=CCOCC1=C(N)C(=O)C2=C(C1=O)N1C[C@@H]3N[C@@H]3[C@]1(OC)[C@@H]2COC(N)=O` had an IC50 with HeLa of 5.5 µM.

Compound `CO[C@@]12[C@H](COC(N)=O)C3=C(C(=O)C(CSc4ccccc4Cl)=C(N)C3=O)N1C[C@@H]1N[C@@H]12` had an IC50 in the assay on HeLa of 7.3 µM.

On to `COCC1=C(N)C(=O)C2=C(C1=O)N1C[C@H]3[C@H](N3C)[C@]1(O)[C@H]2COC(N)=O` (some centres not stated), for which, in the assay on HeLa, the IC50 is above 82 µM.

As to `CO[C@@]12[C@H](COC(N)=O)C3=C(C(=O)C(CSc4nc(C)cc(C)n4)=C(N)C3=O)N1C[C@@H]1N[C@@H]12`, the IC50 in the assay on HeLa was determined as 1.1 µM. The compound further displayed an OD in the assay on CCRF S-180 of 6.3 mg/kg. Further, in the assay with Mus musculus [6], the ILS at 3.1 mg/kg was 50%.

`CO[C@@]12[C@H](COC(N)=O)C3=C(C(=O)C(COCc4ccccc4)=C(N)C3=O)N1C[C@@H]1N[C@@H]12`: the IC50 in the assay on HeLa is 5.5 µM.

Take `CO[C@@]12[C@H](COC(N)=O)C3=C(C(=O)C(CSc4nc[nH]n4)=C(N)C3=O)N1C[C@@H]1N[C@@H]12`: the IC50 in the assay on HeLa amounted to 6.8 µM. This IC50 and that of the compound before are within 1.5-fold of each other.

In the assay with HeLa, `CO[C@@]12[C@H](COC(N)=O)C3=C(C(=O)C(CSc4ccccc4)=C(N)C3=O)N1C[C@@H]1N[C@@H]12` showed an IC50 of 1 µM. Besides, the ED50 with Mus musculus [1] is 6.1 mg/kg. Besides, the OD in the assay with CCRF S-180 is 22 mg/kg. The ILS at 50 mg/kg with Mus musculus [2] was 45%.

Turning to `CO[C@@]12[C@H](COC(N)=O)C3=C(C(=O)C(CSc4nnnn4-c4ccccc4)=C(N)C3=O)N1C[C@@H]1N[C@@H]12`, 0.27 µM corresponded to half-maximal inhibition in the assay on HeLa (IC50).

Consider `CO[C@@]12[C@H](COC(N)=O)C3=C(C(=O)C(CSc4ccccn4)=C(N)C3=O)N1C[C@@H]1N[C@@H]12`, for which the IC50 in the assay with HeLa came out at 1.8 µM. This IC50 is about 6.7-fold higher than that of the compound before.

On to `CO[C@@]12[C@H](COC(N)=O)C3=C(C(=O)C(CSc4ccc([N+](=O)[O-])cc4)=C(N)C3=O)N1C[C@@H]1N[C@@H]12`, for which, in the assay on HeLa, the IC50 was 0.78 µM. Compared with the last compound, the IC50 is about 2.3-fold lower.

`CO[C@@]12[C@H](COC(N)=O)C3=C(C(=O)C(CSc4ccc(Cl)cc4)=C(N)C3=O)N1C[C@@H]1N[C@@H]12` displayed an IC50 in the assay with HeLa of 53 µM.

Regarding `COC1=C(C)C(=O)C2=C(C1=O)[C@@H](COC(N)=O)[C@@]1(OC)[C@H]3N[C@H]3CN21` [MITOMYCIN A], in the assay on HeLa, the IC50 is 0.0024 µM. This IC50 lies about 22000-fold lower than the previous one.
